Experimental data published in ChEMBL document CHEMBL1221364 (Bioorg Med Chem, 2010).
pEC50, pKi: −log10 of the molar value.

Assays:
[1] = Displacement of [3H]SCH23390 from D1 like receptor in pig striatal tissue by topcount scintillation counting; format: tissue-based, Sus scrofa, Striatum
Procedure, shortened: (§1)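 Porcine striatal membranes (P2 pellet, washed in 50 mM Tris pH 7.4), 75 µg protein per tube in 50 mM Hepes, 4 mM MgCl2, pH 7.4. Nonspecific binding was defined with 5 µM butaclamol. Incubation was 37 °C for 30 min, then filtration and scintillation counting. Ki was derived by Cheng-Prusoff and D2/D1 Ki compared.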

Sus scrofa = species: Sus scrofa; test: Selectivity ratio of Ki for pig D2-like receptor to Ki for pig D1-like receptor
Procedure, shortened: as §1, with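 “7.4. D1-like sites were labelled with 1 nM [3H]SCH-23390. D2-like sites were labelled with 0.15 nM [3H]spiperone plus 50 nM ketanserin.” for “7.4.”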

[2] = Displacement of [3H]spiperone from D2 like receptor in pig striatal tissue by topcount scintillation counting; format: tissue-based, Sus scrofa, Striatum; procedure, shortened: as §1
[3] = target: T1, Alpha-1A adrenergic receptor (Homo sapiens, UniProt P35348); test: Binding affinity to adrenergic alpha1A receptor
T1 sequence (P35348 whole entry): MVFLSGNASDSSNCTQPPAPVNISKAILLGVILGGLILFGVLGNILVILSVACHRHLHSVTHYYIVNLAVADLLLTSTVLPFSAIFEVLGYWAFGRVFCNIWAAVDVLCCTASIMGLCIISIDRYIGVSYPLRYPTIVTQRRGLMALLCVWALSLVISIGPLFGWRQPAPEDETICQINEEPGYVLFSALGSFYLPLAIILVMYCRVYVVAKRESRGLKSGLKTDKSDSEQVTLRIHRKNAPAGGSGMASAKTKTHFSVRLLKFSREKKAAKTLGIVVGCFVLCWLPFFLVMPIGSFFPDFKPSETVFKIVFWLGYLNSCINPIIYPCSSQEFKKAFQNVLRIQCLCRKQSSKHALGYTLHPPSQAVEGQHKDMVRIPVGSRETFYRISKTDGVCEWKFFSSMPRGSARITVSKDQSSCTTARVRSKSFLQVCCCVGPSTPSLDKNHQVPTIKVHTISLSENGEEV

D(1A) dopamine receptor [4] = target: T2, D(1A) dopamine receptor (Homo sapiens, UniProt P21728); test: Binding affinity to dopamine D1 receptor
[5] = target: 5-hydroxytryptamine receptor 7 (Homo sapiens, UniProt P34969); test: Binding affinity to 5HT7 receptor
[6] = target: T3, 5-hydroxytryptamine receptor 3A (Homo sapiens, UniProt P46098); test: Binding affinity to 5HT3 receptor
T3 sequence (P46098 whole entry): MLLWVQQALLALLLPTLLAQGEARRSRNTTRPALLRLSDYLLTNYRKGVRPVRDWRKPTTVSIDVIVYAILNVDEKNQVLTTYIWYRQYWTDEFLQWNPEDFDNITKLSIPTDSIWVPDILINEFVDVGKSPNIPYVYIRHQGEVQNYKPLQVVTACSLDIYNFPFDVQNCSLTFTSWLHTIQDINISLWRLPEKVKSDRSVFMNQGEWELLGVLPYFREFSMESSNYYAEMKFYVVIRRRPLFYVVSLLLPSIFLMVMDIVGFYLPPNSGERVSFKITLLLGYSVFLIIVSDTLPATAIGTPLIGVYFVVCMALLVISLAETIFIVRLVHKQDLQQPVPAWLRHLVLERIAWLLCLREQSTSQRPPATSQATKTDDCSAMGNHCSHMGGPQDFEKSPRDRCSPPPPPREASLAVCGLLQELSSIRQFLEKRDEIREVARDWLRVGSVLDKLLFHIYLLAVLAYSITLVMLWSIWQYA

D(3) dopamine receptor = D(3) dopamine receptor (Homo sapiens, UniProt P35462); test: Binding affinity to dopamine D3 receptor
D(1B) dopamine receptor = D(1B) dopamine receptor (Homo sapiens, UniProt P21918); test: Binding affinity to dopamine D5 receptor
D(4) dopamine receptor = target: T4, D(4) dopamine receptor (Homo sapiens, UniProt P21917); test: Binding affinity to dopamine D4 receptor
T4 sequence (P21917 whole entry): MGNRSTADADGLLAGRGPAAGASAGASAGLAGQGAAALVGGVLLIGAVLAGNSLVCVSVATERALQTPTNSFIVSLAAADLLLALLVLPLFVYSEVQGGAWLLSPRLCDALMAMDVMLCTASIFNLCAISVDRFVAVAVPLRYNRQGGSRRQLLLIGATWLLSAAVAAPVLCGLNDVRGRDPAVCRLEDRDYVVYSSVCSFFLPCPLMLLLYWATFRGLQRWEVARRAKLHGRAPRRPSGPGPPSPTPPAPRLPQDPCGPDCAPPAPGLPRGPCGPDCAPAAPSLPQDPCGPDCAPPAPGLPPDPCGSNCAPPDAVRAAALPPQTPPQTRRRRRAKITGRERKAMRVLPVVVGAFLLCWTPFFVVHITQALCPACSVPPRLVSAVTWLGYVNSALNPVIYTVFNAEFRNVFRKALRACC

[7] = target: Kappa-type opioid receptor (Homo sapiens, UniProt P41145); test: Binding affinity to […] opioid receptor
[8] = target: T5, Alpha-2B adrenergic receptor (Homo sapiens, UniProt P18089); test: Binding affinity to adrenergic alpha2B receptor
T5 sequence (P18089 whole entry): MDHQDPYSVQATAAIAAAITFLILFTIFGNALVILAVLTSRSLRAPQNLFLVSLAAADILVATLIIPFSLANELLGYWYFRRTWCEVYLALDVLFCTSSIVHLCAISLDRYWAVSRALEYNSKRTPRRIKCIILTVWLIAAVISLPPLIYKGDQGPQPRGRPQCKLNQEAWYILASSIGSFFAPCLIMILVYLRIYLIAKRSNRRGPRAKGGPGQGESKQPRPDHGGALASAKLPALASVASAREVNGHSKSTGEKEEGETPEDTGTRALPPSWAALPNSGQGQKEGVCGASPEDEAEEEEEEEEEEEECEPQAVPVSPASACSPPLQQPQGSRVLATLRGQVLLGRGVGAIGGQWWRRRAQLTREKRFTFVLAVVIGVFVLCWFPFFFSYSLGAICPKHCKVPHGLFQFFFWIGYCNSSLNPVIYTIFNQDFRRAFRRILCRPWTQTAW

[9] = target: T6, Alpha-2C adrenergic receptor (Homo sapiens, UniProt P18825); test: Binding affinity to adrenergic Alpha-2C receptor
T6 sequence (P18825 whole entry): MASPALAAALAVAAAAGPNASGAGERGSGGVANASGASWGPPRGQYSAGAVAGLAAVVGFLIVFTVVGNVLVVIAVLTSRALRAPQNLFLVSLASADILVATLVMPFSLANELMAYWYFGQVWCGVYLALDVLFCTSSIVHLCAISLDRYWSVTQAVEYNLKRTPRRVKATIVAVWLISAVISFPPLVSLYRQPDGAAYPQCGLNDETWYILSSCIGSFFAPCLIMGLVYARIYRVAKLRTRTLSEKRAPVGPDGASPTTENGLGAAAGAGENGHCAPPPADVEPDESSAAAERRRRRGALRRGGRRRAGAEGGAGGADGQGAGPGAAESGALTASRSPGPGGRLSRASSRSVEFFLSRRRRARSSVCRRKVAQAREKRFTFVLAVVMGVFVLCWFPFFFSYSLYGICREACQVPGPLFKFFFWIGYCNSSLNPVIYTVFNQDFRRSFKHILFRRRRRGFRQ

D(1A) dopamine receptor [10] = target: T2, D(1A) dopamine receptor; test: Agonist activity at human D1 receptor assessed as cAMP accumulation; format: functional
[11] = target: T7, Alpha-2A adrenergic receptor (Homo sapiens, UniProt P08913); test: Binding affinity to adrenergic alpha2A receptor
T7 sequence (P08913 whole entry): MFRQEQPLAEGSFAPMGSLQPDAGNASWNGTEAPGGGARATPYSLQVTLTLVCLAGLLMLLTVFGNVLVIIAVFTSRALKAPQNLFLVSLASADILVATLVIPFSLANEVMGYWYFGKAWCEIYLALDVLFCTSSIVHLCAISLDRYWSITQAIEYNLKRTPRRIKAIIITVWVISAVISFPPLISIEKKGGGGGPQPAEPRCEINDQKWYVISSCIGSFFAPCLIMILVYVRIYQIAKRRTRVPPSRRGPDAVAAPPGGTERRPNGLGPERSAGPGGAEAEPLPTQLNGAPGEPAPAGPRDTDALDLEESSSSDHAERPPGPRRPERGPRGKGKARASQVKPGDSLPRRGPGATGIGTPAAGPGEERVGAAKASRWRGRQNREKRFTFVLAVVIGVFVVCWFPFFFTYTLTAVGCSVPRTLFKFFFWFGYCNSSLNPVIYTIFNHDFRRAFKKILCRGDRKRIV

T2 sequence (P21728 whole entry): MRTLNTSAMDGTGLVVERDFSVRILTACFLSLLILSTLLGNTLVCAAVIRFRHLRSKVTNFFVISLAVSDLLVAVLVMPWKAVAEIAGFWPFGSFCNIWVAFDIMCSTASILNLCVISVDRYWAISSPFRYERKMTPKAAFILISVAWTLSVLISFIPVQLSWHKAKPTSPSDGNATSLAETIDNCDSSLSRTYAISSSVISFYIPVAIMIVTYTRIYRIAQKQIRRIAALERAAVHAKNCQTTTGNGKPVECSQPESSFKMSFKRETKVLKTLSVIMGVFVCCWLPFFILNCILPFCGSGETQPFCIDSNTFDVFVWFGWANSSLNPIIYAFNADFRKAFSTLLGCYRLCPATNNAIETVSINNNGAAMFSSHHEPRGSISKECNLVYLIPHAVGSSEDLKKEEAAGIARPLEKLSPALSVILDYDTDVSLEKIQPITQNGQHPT
Chain of Kappa-type opioid receptor (P41145 whole entry): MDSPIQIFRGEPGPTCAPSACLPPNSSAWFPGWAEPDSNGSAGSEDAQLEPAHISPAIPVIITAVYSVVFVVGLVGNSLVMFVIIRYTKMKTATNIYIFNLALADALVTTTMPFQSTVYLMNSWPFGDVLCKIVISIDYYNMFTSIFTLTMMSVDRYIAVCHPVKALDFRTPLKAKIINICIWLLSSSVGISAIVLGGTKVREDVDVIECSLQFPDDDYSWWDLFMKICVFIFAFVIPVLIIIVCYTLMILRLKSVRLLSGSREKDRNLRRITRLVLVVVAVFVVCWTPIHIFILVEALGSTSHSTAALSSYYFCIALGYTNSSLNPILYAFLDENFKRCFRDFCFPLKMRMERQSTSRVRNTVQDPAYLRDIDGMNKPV
Chain of D(1B) dopamine receptor (P21918 whole entry): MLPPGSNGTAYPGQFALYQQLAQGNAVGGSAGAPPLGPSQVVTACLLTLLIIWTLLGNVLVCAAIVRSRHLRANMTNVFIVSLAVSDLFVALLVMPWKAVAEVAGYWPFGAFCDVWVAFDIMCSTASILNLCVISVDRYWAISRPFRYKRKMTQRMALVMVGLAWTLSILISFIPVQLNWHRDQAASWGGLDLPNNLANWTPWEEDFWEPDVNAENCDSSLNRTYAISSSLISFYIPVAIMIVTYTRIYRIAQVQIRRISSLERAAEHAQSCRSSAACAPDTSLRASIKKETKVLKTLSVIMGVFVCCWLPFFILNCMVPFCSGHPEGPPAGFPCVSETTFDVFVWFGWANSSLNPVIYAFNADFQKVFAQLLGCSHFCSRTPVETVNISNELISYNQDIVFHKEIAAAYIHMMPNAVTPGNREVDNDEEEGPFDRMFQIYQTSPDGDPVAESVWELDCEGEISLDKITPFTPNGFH
Chain of D(3) dopamine receptor (P35462 whole entry): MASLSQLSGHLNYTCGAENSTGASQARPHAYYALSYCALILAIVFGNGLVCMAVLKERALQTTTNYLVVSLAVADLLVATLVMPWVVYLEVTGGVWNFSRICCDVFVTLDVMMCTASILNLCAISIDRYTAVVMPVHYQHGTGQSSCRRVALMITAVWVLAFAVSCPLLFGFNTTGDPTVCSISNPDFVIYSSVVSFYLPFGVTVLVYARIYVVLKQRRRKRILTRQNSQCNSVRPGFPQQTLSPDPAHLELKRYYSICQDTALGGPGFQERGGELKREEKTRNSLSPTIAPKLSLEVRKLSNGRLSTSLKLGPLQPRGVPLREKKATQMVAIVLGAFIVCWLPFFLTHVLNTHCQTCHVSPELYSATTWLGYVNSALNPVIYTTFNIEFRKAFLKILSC
Chain of 5-hydroxytryptamine receptor 7 (P34969 whole entry): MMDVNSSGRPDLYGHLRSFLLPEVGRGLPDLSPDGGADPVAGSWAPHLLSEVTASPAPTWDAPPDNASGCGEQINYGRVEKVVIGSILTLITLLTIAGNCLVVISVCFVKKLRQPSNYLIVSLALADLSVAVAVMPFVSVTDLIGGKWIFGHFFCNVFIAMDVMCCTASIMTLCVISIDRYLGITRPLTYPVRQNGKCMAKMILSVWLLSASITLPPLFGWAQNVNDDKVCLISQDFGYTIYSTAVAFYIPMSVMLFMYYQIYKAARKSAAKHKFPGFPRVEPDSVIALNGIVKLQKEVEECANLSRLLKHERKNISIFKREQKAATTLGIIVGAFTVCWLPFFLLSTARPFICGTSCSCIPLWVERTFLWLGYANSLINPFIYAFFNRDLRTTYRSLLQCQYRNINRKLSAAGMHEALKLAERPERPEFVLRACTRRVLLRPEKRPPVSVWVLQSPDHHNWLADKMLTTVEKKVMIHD

CN1CCc2cc(Cl)c(O)cc2[C@@H](c2ccccc2)C1 [SCH-23390]
pKi [1]: 9.10

Oc1ccc2c(c1O)CC[C@@H]1CCNC[C@@H]21 (relative stereo)
Selectivity Index (Sus scrofa): 0.8
pKi [2]: 6.17
pKi [1]: 6.07

Oc1ccc2c(c1O)CC[C@@H]1CCNC[C@H]21 (relative stereo)
Selectivity Index (Sus scrofa): 0.4
pKi [2]: 5.55
pKi [1]: 5.17

Oc1ccc2c(c1O)C[C@@H](c1ccccc1)[C@@H]1CCNC[C@@H]21
pKi [3]: 6.47
pKi (D(1A) dopamine receptor [4]): 7.74
pKi [5]: 6.66
pKi [6]: 6.06
pKi (D(3) dopamine receptor): 6.89
pKi [2]: 6.36
pKi (D(1B) dopamine receptor): 8.55
pKi (D(4) dopamine receptor): 5.58
pKi [7]: 6.09
pKi [1]: 8.22
pKi [8]: 8.19
pKi [9]: 8.96
pEC50 (D(1A) dopamine receptor [10]): 9.19
pKi [11]: 8.46
